# Screens (PubChem)
# A selection: hits, their analogues and other compounds. The true share with any hit is near 6.7%.
# Beta cell apopt – beta cell apoptosis inhibition. 0.8% of 300,000 active. protection from apoptosis, % (no concentration beside the values). INS-1E cytokine-induced death, ATP luminescence, 48 h; percent of positive-control rescue, neutral wells zero;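 active = Every replicate reaches about 75%, or at least half do and their mean reaches it too, limit read from the data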;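 note: 0% = cytokine-treated negative control wells and 100% = positive control rescue; higher means more ATP so stronger rescue from cytokine killing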
# CHOP inhibitor – CHOP inhibition in unfolded protein response | inhibition, % at 10 µM | CHO-K1 CHOP-promoter luciferase, tunicamycin-induced, 15-18 h | 3.8% of 220,000 active;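 active = compounds that reduced the stress-induced luciferase reporter signal by more than about 70% of percent inhibition, limit read from the data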;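 note: 0% = tunicamycin plus vehicle and 100% = wells without tunicamycin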
# PREPL inh – human PREPL enzyme inhibition; inhibition, % at 5.96 µM; AID 2751; recombinant PREPL, fluorescence polarization activity-based probe; 0.68% of 320,000 active; in the data active = inhibition above about 43%;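 note: 0% = enzyme with DMSO and 100% = wells lacking enzyme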
# Target sequence (Q4J6C6 whole entry, looked up): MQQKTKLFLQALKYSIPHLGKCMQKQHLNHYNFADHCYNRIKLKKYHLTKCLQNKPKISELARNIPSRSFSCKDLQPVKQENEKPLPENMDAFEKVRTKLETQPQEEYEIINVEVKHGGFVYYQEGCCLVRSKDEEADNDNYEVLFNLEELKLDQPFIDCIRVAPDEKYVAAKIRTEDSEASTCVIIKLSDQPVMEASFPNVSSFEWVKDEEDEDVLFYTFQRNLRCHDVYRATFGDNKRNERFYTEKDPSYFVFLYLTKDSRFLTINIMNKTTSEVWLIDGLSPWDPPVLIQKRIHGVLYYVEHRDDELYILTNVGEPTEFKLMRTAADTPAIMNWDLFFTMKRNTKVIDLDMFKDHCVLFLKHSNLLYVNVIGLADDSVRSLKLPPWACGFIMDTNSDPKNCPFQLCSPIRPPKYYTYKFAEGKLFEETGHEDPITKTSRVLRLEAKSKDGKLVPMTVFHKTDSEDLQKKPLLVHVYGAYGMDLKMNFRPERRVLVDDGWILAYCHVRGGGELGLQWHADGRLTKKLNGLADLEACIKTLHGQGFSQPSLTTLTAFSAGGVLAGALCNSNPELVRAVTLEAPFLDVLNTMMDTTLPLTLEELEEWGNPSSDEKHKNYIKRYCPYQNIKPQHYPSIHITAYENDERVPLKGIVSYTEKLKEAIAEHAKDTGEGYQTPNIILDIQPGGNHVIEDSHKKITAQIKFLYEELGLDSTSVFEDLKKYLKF
# NR3A LBD binder – modulators (binders) of human NR3A ligand-binding domain. 2.5% of 340,000 active. NR3A LBD differential scanning fluorimetry, Tm shift; 0% = protein alone, 100% = glycine-bound protein. Tm shift relative to glycine control, % at 25 µM;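 active = melting temperature shift of at least 10% of the positive control shift, at one fixed dose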
# T cruzi repl – T. cruzi replication inhibition; T. cruzi beta-gal in NIH3T3, luminescence, 90 h; inhibition, % (no concentration beside the values); 1.4% of 300,000 active; AID 1885;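 active = mean inhibition across valid replicates above about 55%, limit read from the data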;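 note: signal also drops with host cell toxicity which is not excluded here; 0% = plate median of DMSO wells and 100% = zero luminescence signal; higher percent means less beta-gal luminescence so fewer parasites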
#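 Assay system: NIH/3T3 host cells with β-galactosidase reporter T. cruzi; input: 5,000 host fibroblasts per well; compound: single 50 nL compound addition per well in DMSO; timing: ≥90 h infection period, 3 h prior cell attachment; measured by: GalScreen β-gal luminescence, detergent lysis, 60 min; evaluation: percent inhibition of parasite-derived β-gal signal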
# CSC inhib – blocks cancer stem cells | cancer stem cell-like cells viability, luminescence | inhibition, % at 7.5 µM | 1.1% of 300,000 active; in the data active = inhibition above about 75%; tested in HMLE shEcad cells
# An asterisk follows results filed as active; nt = no result given.
SMILES,Beta cell apopt,CHOP inhibitor,PREPL inh,NR3A LBD binder,T cruzi repl,CSC inhib
Cc1ccc(C(=O)NC(=C(Cl)Cl)S(=O)(=O)c2ccc(Cl)cc2)cc1,-7,78*,-1,-2,-17,-4
O=C(NC(=S)NNC(=O)c1cnccn1)c1ccc(Cl)cc1,4,60,22,-2,11,94*
Cc1ccc(NC(=O)NNC(=O)COc2ccc(Cl)cc2)cc1,2,nt,1,7,-1,-2
CCn1c(SCC(=O)N2CCN(c3ccc(F)cc3)CC2)nc2ccccc2c1=O,-1,69,7,2,20,77*
Cc1ccc(NC(=O)CC2Nc3ccccc3NC2=O)cc1Cl (centres undefined),nt,nt,nt,10*,nt,nt
Cc1ccc2c(c1)c(/C=C/c1cc[n+](C)cc1)c(C)n2C,90*,nt,nt,2,66*,7
O=C(Nc1ccc(Cl)cc1)c1ccc(-n2cccn2)c([N+](=O)[O-])c1,11,56,20,23*,29,1
COc1nccnc1NS(=O)(=O)c1ccc(N=Cc2c(C)[nH]n(-c3ccccc3)c2=O)cc1,2,16,1,-3,-29,-1
OCCN(CCO)CC(O)COc1ccc(Br)cc1 (centres undefined),-3,10,8,1,8,-7
N#Cc1ccc(-c2ccccc2)nc1SCC(=O)c1cccc(Cl)c1,-7,23,-1,-7,-5,-16
Fc1ccc(-n2cc(-c3ccccc3)c3c(N4CCOCC4)ncnc32)cc1,-6,70*,17,-7,28,54
O=C(Nc1ccnn1C1CCN(Cc2cccc(OCCO)c2)CC1)C1CC1,nt,nt,-2,-2,-10,-12
COc1ccc(OCC(O)CNC(=O)Nc2cccc3ccccc23)cc1 (centres undefined),0,8,13,-6,1,-19
CCC(CC)C(=O)Nc1ccc(Nc2ccccc2)cc1,-2,3,12,2,23,-6
N#CC1=C(N)Oc2cc(N)ccc2C1c1ccccc1Cl (centres undefined),2,nt,nt,-1,6,-3
S=C(NCCN1CCOCC1)Nc1ccc(-c2nc3ccccc3[nH]2)cc1,17,14,7,15*,-9,-4
CC1CN(C(=O)c2ccc(-c3cccc(C(F)(F)F)c3)o2)CC(C)O1 (centres undefined),-1,nt,3,2,14,-8
O=C(CNC(=O)c1ccccc1Cl)N/N=C/C=C/c1ccccc1,-2,30,1,-1,-22,-10
CCCOc1ccc(NC(=O)C2CC(=O)N/C(=N/N=C(\C)CCc3ccc4c(c3)OCO4)S2)cc1 (centres undefined),-6,78*,1,-1,7,-2
O=C(Cn1cnc2ccccc2c1=O)Nc1ccc2c(c1)CCC2,0,17,4,0,19,-3
Cc1cc2nc(CCN(Cc3cccnc3)C(=S)Nc3ccc(F)cc3)[nH]c2cc1C,nt,26,2,27*,61*,nt
Cc1ccc(N/N=C(\Cc2nc3ccccc3[nH]2)c2ccccc2)cc1,35,19,-1,-14,nt,92*
O=C(Nc1ccccc1Cl)Nc1ccccc1Cl,7,-6,-14,-3,-10,1
COc1cccc(CN2CCN(Cc3ccc(O)cc3)CC2CCO)c1 (centres undefined),-8,-20,8,2,-13,9
CCOc1ccc(NS(=O)(=O)c2cc3c4c(c2)C(C)C(=O)N4CCC3)cc1 (centres undefined),1,nt,2,0,-10,-4
SMILES,Beta cell apopt,CHOP inhibitor,PREPL inh,NR3A LBD binder,T cruzi repl,CSC inhib
O=C(CC1S/C(=N/N=C/c2ccco2)NC1=O)Nc1cccc(Cl)c1Cl (centres undefined),1,94*,-5,-2,-15,-19
C=CCn1c(SCC(=O)NCC2CCCO2)nc2scc(-c3ccco3)c2c1=O (centres undefined),-7,41,5,0,-6,-15
Cn1ncc2c(Nc3ccc(O)cc3)nc(Cl)nc21,-4,4,-5,nt,-3,-5
COc1ccc2nc(NC(=O)c3ccc(NS(=O)(=O)c4cccs4)cc3)sc2c1,-4,21,21,25*,-8,47
O=S(=O)(c1ccc2c(c1)C(=NO)c1cc(S(=O)(=O)N3CCCCC3)ccc1-2)N1CCCCC1,106*,nt,0,2,77*,122*
Cc1[nH]n(-c2ccccc2)c(=O)c1N=Nc1cccc(C(=O)O)c1,nt,nt,4,2,3,-9
CC(C)NC(=O)Cn1c(SCC(=O)N2c3ccccc3CC2C)nc2ccccc21 (centres undefined),-8,56,1,1,9,-20
CC(C)CC1NC(=O)N(CC(=O)Nc2ccccc2-c2ccccc2)C1=O (centres undefined),-10,50,1,1,-12,10
CCOC(=O)CSc1nc2nc(C)cc(C)n2n1,-9,83*,4,-1,-1,11
COc1ccc(OC)c(NC(=O)CSc2ncnc3c2cnn3-c2ccccc2Cl)c1,129*,80*,24,1,15,nt
Cc1cccc(C)c1OCC(O)CN1CCc2ccccc2C1 (centres undefined),-5,nt,-25,-1,7,23
COc1ccc(Cl)cc1N(C(=O)Nc1cccc(Cl)c1)C1=NCC(C)S1 (centres undefined),-10,-10,-1,-3,-10,-4
Fc1ccccc1Nc1nc2c(s1)CCc1ccccc1-2,nt,71*,nt,nt,nt,nt
Cc1ccc(/C(=N/Nc2nc3ccccc3s2)C2=C(O)c3ccccc3C2=O)cc1,3,35,-2,19*,2,-9
Cc1c(C)c2ccc(OCC(=O)Nc3ccccc3C(N)=O)cc2oc1=O,-7,nt,6,-2,-4,-3
Cc1ccc(S(=O)(=O)CCC(=O)OCC(=O)NC(C)c2ccccc2)cc1 (centres undefined),-9,nt,11,-1,nt,nt
Cc1ccc(S(=O)(=O)N[C@H](C(=O)NCC2CCC(C(=O)O)CC2)C(C)C)cc1 (some centres undefined),-3,nt,nt,-1,-9,-3
COc1ccc(NCc2nc3ccccc3n2CCOc2ccccc2)cc1,-13,43,40,2,69*,-7
CC1CC(C)CN(C(=O)C(C)N2CCN(S(=O)(=O)c3ccc(Br)s3)CC2)C1 (centres undefined),5,nt,22,0,nt,-9
COc1cccc(S(=O)(=O)NCc2ccc(C(=O)Nc3ccc(C)cc3)cc2)c1,-4,-28,15,17*,12,4
CC1=CSC2=NC(=O)/C(=C\c3cccn3-c3ccc([N+](=O)[O-])cc3)C(=N)N12,6,87*,5,-6,11,9
O=c1cc(SCc2ccccc2)nc[nH]1,nt,nt,nt,-2,nt,nt
CN1C(=O)N(C)C2(c3ccccc3)Nn3c(s/c(=C/c4ccccc4F)c3=O)=NC12c1ccccc1 (centres undefined),5,71*,-1,nt,-10,2
O=C(CC(c1ccccc1)c1ccccc1)Nc1ccc(Cl)cn1,17,78*,-28,-4,11,-9
N#Cc1cccc(C#N)c1Oc1ccc(S(=O)(=O)Nc2ccc(Cl)cc2)cc1,7,48,-32,10*,30,23
